Test [1] deals with LNCaP. The test can be described thus: Cytotoxicity against human LNCaP cells after 5 days by MTT assay. Format: functional. To be noted: 120 h. Summed up: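 LNCaP cells (RPMI 1640, 10% FBS, 1% penicillin/streptomycin, 37 °C, 5% CO2) seeded at 2 × 10^4 cells/well, left to adhere 24 h, then exposed to compounds in DMSO for five days, with compound and medium renewed on day 3. MTT (0.5 mg/mL) added for 2 h, formazan dissolved in DMSO, absorbance read at 560 nm. Triplicate wells, three independent experiments. GI50 from nonlinear regression.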

A further test has as its system PC-3. The test can be described thus: Cytotoxicity against human PC3 cells after 5 days by MTT assay. The conditions noted are these: PC-3, 120 h. Format: functional. Summed up:
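Growth inhibition by MTT assay with absorbance read at 560 nm. Values are means of three independent experiments.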
Background: Formazan colour is commonly taken as a measure of viable cells.

In test [2] the target is T1, Androgen receptor (Homo sapiens) (UniProt P10275).
T1 sequence (whole entry): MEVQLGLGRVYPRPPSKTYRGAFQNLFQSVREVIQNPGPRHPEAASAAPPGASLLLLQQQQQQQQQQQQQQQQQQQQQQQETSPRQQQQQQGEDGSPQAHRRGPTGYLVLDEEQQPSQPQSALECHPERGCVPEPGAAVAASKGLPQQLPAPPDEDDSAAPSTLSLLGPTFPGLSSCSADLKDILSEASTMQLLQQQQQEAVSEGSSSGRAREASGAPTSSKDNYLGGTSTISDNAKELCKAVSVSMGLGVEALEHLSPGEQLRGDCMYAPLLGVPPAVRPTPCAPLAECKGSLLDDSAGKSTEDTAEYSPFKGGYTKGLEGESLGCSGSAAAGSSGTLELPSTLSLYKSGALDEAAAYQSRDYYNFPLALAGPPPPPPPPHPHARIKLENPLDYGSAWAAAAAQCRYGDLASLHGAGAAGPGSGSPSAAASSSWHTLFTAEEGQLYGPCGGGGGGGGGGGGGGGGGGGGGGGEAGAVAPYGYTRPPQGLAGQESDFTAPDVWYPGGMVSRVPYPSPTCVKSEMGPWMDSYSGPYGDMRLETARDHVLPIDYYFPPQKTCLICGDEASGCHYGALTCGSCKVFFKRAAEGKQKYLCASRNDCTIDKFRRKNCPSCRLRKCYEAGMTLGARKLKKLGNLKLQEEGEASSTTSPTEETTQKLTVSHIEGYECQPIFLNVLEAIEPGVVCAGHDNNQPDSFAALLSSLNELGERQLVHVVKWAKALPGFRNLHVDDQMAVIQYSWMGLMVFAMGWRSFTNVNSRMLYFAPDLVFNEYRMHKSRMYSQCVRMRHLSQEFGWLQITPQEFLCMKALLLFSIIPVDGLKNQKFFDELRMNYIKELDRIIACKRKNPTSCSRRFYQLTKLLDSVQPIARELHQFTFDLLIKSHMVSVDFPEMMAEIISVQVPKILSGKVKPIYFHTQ
Description: Displacement of [3H]R1881 from wild type androgen receptor expressed in human PC3 cells. It counts as cell-based. The conditions noted are these: PC-3.

In test [3] the target is T1, Androgen receptor (Homo sapiens). The test can be described thus: Displacement of [3H]R1881 from mutated androgen receptor expressed in human LNCaP cells. It counts as cell-based.
Test [4] shares this target. Description: Activity at androgen receptor expressed in human LNCaP cells assessed as decrease in dihydrotestosterone-stimulated transcriptional activity at 10 uM after 18 hrs by luciferase reporter gene assay. It counts as cell-based. Also on record: scale not given: the % may be the effect or the level left. Summed up: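 LNCaP cells transiently transfected with the probasin-driven ARR2-Luc reporter, held in steroid-free medium, then given vehicle or compound with or without 5 nM DHT for 18 h before luciferase read-out. Mean of three independent experiments.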
Background: In a reporter assay the amount or activity of a reporter protein is the signal.

The target is the same in test [5]. The test can be described thus: Displacement of [3H]R1881 from wild type androgen receptor expressed in human PC3 cells at 20 uM. To be noted: PC-3. Format: cell-based.
Test [6] deals with LNCaP. The test can be described thus: Down regulation of androgen receptor expression in human LNCaP cells by Western blot analysis. It counts as functional, cell-based. Summed up:
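LNCaP cells cultured in T25 flasks and treated with compounds. Lysates made in 0.1 M Tris, 0.5% Triton X-100 and protease inhibitor, protein measured by Bradford assay, then run on 10% SDS-PAGE. AR detected with monoclonal AR441 (1:500) and HRP anti-mouse secondary (1:2000) by ECL. Signal normalized to β-actin.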

For test [7], the target named is T1, Androgen receptor (Homo sapiens). Description: Displacement of [3H]R1881 from wild type androgen receptor expressed in human PC3 cells at 10 uM. Format: cell-based. The conditions noted are these: PC-3.

Where only a bound is given, the exact number is not on record here.

By GI50 is commonly meant the concentration giving 50% growth inhibition. As usually defined, the EC50 is the concentration needed to bring the measured effect to its halfway point.

For the compound `Cc1ccc(NS(=O)(=O)c2ccccc2)c([N+](=O)[O-])c1`, the concentration for 50% growth inhibition (GI50) in the test with LNCaP [1] came to 0.00295 µM; with PC-3, 60.2 µM.
For `Cc1ccc(CNc2ccc(C)cc2)cc1` the same measures were 19.1 µM and 29.5 µM.
For the compound `Cc1ccc(NS(=O)(=O)c2ccccc2)c(C(=O)O)c1`, the GI50 in the test with LNCaP [1] amounted to 0.0182 µM.
Consider `Cc1ccc(NS(=O)(=O)c2ccc(F)cc2)c([N+](=O)[O-])c1`, for which the figures for the Activity result in test [2], in test [3] and in test [4] were “Dose-dependent effect”, “Dose-dependent effect” and 50%, respectively. Besides, the concentration for 50% growth inhibition (GI50) amounted to 0.00234 µM in the test with LNCaP [1] and 0.85 µM in the test on PC-3.
For the compound `Cc1ccc(NCc2ccccc2)cc1` [N-BENZYL-4-METHYLANILINE], the concentration for 50% growth inhibition (GI50) with LNCaP [1] was above 100 µM; with PC-3, 52.4 µM.
Take `Cc1ccc(NS(=O)(=O)c2ccc(C)cc2)cc1`: the Activity result in test [2] is “Dose-dependent effect”; in test [3] it was “Dose-dependent effect”; in test [5], 80%; in test [4], 80%; in test [7] it was 65%. The values for the GI50 in the test on LNCaP [1] and with PC-3 were 0.00145 µM and 30.2 µM, respectively. This compound also yielded a 50% effective concentration (EC50) with LNCaP [6] of 150 µM.
Take `O=[N+]([O-])c1ccccc1NS(=O)(=O)c1ccccc1`: the GI50 was 0.0148 µM in the test with LNCaP [1] and 22.9 µM in the test on PC-3.
For `Cc1ccc(NS(=O)(=O)c2ccccc2)cc1`, in that order: 21.3 µM and 13.8 µM.
For `O=S(=O)(Nc1ccccc1)c1ccccc1` [PHENYL(PHENYLSULFONYL)AMINE], in the test with PC-3, the GI50 is above 100 µM.
As for `Cc1ccc(S(=O)(=O)Nc2ccccc2[N+](=O)[O-])cc1`, the figures for the 50% growth inhibitory concentration (GI50) with LNCaP [1] and in the test with PC-3 were 0.083 µM and 50.1 µM, respectively. The same compound showed an EC50 in the test on LNCaP [6] above 150 µM.
For `Cc1ccc(C#N)c(NS(=O)(=O)c2ccc(F)cc2)c1`, the values for the 50% growth inhibitory concentration (GI50) in the test on LNCaP [1] and with PC-3 were 30.2 µM and above 100 µM, respectively.
`Cc1ccc(S(=O)(=O)Nc2ccc(C)cc2[N+](=O)[O-])cc1`: the GI50 with LNCaP [1] was determined as 39.8 µM; with PC-3, 43.7 µM.
For `Cc1ccc(NC(=O)c2ccc(C)cc2)cc1`, the values for the GI50 with LNCaP [1] and with PC-3 were 55 µM and 26.9 µM, respectively.
For `Cc1ccc(NS(=O)(=O)c2ccc(F)cc2)c(C(=O)O)c1`, in that order: 10.7 µM and above 100 µM.
For `Cc1ccc(N(C)S(=O)(=O)c2ccc(C)cc2)cc1`, in that order: 89.2 µM and 44.7 µM.
For `Cc1ccc(-c2nnn[nH]2)c(NS(=O)(=O)c2ccc(F)cc2)c1`, in that order: above 100 µM and above 100 µM.
Turning to `Cc1ccc(S(=O)(=O)Nc2ccccc2)cc1`, the GI50 was 24 µM in the test with LNCaP [1] and 38.9 µM in the test on PC-3.

Values taken from ChEMBL document CHEMBL1157168, “Potent anti-prostate cancer agents derived from a novel androgen receptor down-regulating agent” (Bioorg Med Chem, 2008).
